Screening results (PubChem)
An excerpt weighted towards active compounds, which were near 5.8% of everything screened.
IDH1 mut inh – IDH1 R132H (human) inhibition; IDH1 R132H reductase, diaphorase/resazurin fluorescence, 60 min; inhibition, % at 10 µM; 70,000 tested, 0.18% active; in the data active means inhibition above about 34%; inconclusive means no clear call, values can overlap the other calls; inactive means below about 11%;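 further: 0% = DMSO and 100% = no enzyme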
KDM4C inh – KDM4C (human) demethylase inhibition | GST-KDM4C 2-372, H3K9me3 peptide, LANCE TR-FRET | inhibition, % at 12.5 µM | 96,000 tested, 0.15% active | AID 720574;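 active means mean replicate inhibition above about 25%, with at least 55% of replicates also reaching it, limit read from the data, passing the limit was not always enough; inconclusive means only one of those two conditions met; inactive means neither condition met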
Target sequence (Q9H3R0 2-372 limits assumed): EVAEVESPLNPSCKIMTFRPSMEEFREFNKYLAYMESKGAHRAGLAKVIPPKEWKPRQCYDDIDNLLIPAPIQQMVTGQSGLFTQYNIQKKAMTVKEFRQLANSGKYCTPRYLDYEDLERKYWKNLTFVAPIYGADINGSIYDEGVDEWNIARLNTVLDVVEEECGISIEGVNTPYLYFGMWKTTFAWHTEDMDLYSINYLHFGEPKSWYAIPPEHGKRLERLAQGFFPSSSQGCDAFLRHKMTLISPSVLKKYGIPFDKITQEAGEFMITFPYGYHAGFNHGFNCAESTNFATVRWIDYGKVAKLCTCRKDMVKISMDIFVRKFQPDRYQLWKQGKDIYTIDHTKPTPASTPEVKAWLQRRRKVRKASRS
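Test system – GST-tagged GASC-1 (JMJD2C) catalytic fragment, aa 2-372 · Medium – HEPES buffer, pH 7.5, plus ascorbate · Reagent – H3K9me3 peptide with Fe(II)/2OG · Compound – one test concentration per compound · Timing – 30 min reaction, 60 min detection, RT · Technique – TR-FRET with Eu antibody and ULight streptavidin, EDTA stop · Read-out basis – inhibition from TR-FRET ratio decrease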
Pf Dd2 growth – P. falciparum Dd2 growth inhibition | SYBR Green, 72 h; hits give low values | activity change, % at 10 µM | 94,000 tested, 2.3% active | AID 1159554; in the data active means activity change below about -80%; inconclusive means no clear call, values can overlap the other calls
T cruzi growth-1 – inhibitors of T. cruzi proliferation. T. cruzi beta-gal in NIH3T3, GalScreen luminescence, 90 h. inhibition, % at 8.34 µM. 77,000 tested, 5.9% active. AID 624255;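 active means mean inhibition above about 93%, with at least 55% of replicates each passing it, limit read from the data, passing the limit was not always enough; inconclusive means only one of those two conditions holds; inactive means neither condition holds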
T cruzi growth-2 – Trypanosoma cruzi proliferation inhibition; 5,600 tested, 72% active; shares compounds with T cruzi growth-1; inhibition, % at 8.35 µM; T. cruzi beta-gal in NIH3T3, GalScreen luminescence, 90 h;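 active means mean replicate inhibition above about 95% and at least 55% of replicates individually reaching it, limit read from the data; inconclusive means only one of the two criteria is met; inactive means neither criterion is met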
T cruzi growth-3 – inhibitors of T. cruzi proliferation | inhibition, % at 2.09 µM | shares compounds with T cruzi growth-1 | 5,600 tested, 21% active | T. cruzi beta-gal in NIH3T3, GalScreen luminescence, 90 h;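 active means mean inhibition above about 95%, with at least 55% of replicates also reaching it, limit read from the data; inconclusive means meets just one of the two conditions; inactive means meets neither condition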;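 further: plate controls were neutral control median for no effect and positive control median for full effect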
3T3 cytotox – cytotoxicity in mouse NIH/3T3 fibroblasts. shares compounds with T cruzi growth-1. NIH/3T3 viability, CellTiter-Glo ATP luminescence, 90 h. cytotoxicity (signal decrease), % at 8.35 µM. 5,600 tested, 14% active;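 active means mean signal decrease across replicates above about 35% based on untreated-well scatter, with enough replicates individually passing, limit read from the data; inconclusive means no rule stated though some were filed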;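 further: 0% = median of neutral control wells and 100% = median of positive control wells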
3T3 cytotox 2 – NIH/3T3 (mouse) viability loss; 5,600 tested, 56% active; inhibition, % at 24.9 µM; AID 651744; shares compounds with T cruzi growth-1; NIH/3T3 viability, CellTiter-Glo ATP luminescence, 90 h;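 active means mean loss of cell viability signal at or above a set limit, and enough replicates individually reaching it; inconclusive means meets only the mean limit or only the replicate share; inactive means meets neither condition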;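 further: 0% = median of neutral control wells and 100% = median of positive control wells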
The depositor's hits bear a star; ? = inconclusive; · = no result given.

SMILES	IDH1 mut inh	KDM4C inh	Pf Dd2 growth	T cruzi growth-1	T cruzi growth-2	T cruzi growth-3	3T3 cytotox	3T3 cytotox 2
Cn1c(SCC(=O)N2CCCCC2)nnc1-c1cccc(NC(=O)c2ccccc2)c1	0	·	·	·	·	·	·	·
C[C@H](CO)N1C[C@H](C)[C@H](CN(C)Cc2ccccc2)Oc2ncc(C#CC3(O)CCCC3)cc2C1=O	-1	1	-4	102*	46	42	10	19
C[C@H]1CN([C@@H](C)CO)C(=O)Cc2cc(NC(=O)CCCN(C)C)ccc2O[C@@H]1CN(C)C(=O)Nc1ccc2c(c1)OCO2	0	4	-46	?	17	26	-11	-2
CNC[C@@H]1Oc2ccc(NS(=O)(=O)c3ccc(F)cc3)cc2C(=O)N([C@@H](C)CO)C[C@@H]1C	0	-1	12	29	·	·	·	·
CCC(=O)N1[C@@H]2c3ccc(/C=C/c4ccccc4)c(=O)n3C[C@H]1[C@H](CO)[C@H]2C(=O)N(C)C	·	-3	3	51	·	·	·	·
Cc1ccc(S(=O)(=O)N(C)C[C@H]2Oc3cc(-c4cccc(F)c4)ccc3S(=O)(=O)N([C@H](C)CO)C[C@@H]2C)cc1	0	-2	-67	126*	105*	79	36*	27
Cc1cccc(S(=O)(=O)N2CCCCN3[C@H](C2)[C@@H](c2ccc(-c4ccccc4)cc2)[C@@H]3CO)c1	·	·	-25	77	·	·	·	·
CO[C@H](CN(C)S(=O)(=O)c1cccc(Cl)c1)[C@H](C)CN([C@H](C)CO)S(=O)(=O)c1ccc(Cl)cc1	0	-2	-3	?	99*	20	47*	68*
O=C(c1cccc(F)c1)N1CC(=O)N2[C@H](CO)[C@@H](c3ccc(C4=CCCC4)cc3)[C@H]2C1	·	1	-13	·	·	·	·	·
C[C@H](CO)N1C[C@H](C)[C@H](CN(C)C(=O)Nc2ccccc2)OCCCC[C@H](C)Oc2ccc(NS(=O)(=O)c3ccc(Cl)cc3)cc2C1=O	·	79*	-56	124*	110*	78	19	29
C[C@H](CO)N1C[C@H](C)[C@@H](CN(C)Cc2ccc(Oc3ccccc3)cc2)Oc2ccc(NC(=O)Nc3cccc4ccccc34)cc2C1=O	·	-1	-51	117*	99*	78	?	24
CS(=O)(=O)N1[C@H](C#N)[C@H](c2ccccc2-c2ccccc2)[C@@H]1CO	·	-2	-27	·	·	·	·	·
C[C@@H]1CN([C@@H](C)CO)C(=O)c2cc(NS(=O)(=O)c3ccc(Cl)cc3)ccc2O[C@@H](C)CCCCO[C@H]1CN(C)C(=O)CCC(F)(F)F	·	1	-5	42	·	·	·	·
CCCNC(=O)Nc1ccc2c(c1)OC[C@@H](C)N(C)C[C@H](C)[C@@H](OC)CN(C)C2=O	0	0	·	-3	·	·	·	·
C[C@@H]1CCCCO[C@H](CN(C)Cc2ccc(C(F)(F)F)cc2)[C@@H](C)CN([C@H](C)CO)C(=O)c2cc(NC(=O)c3ccccc3)ccc2O1	·	0	-37	93	·	·	·	·
COc1ccc(S(=O)(=O)Nc2ccc3c(c2)C(=O)N([C@H](C)CO)C[C@H](C)[C@@H](CN(C)CC2CCCCC2)OCCCC[C@H](C)O3)cc1	-1	0	-30	?	104*	67	19	82*
C[C@@H]1CN([C@H](C)CO)C(=O)c2cc(NC(=O)C3CCCCC3)ccc2O[C@@H](C)CCCCO[C@@H]1CN(C)Cc1ccncc1	3	3	-22	105*	56	11	-13	-6
C[C@@H]1CN([C@@H](C)CO)S(=O)(=O)c2ccc(C3=CCCC3)cc2O[C@H]1CN(C)CC1CCCC1	0	0	-64	107*	97*	82	41*	105*
OC[C@@H]1[C@@H](c2ccc(C#Cc3cccnc3)cc2)[C@H]2CN(Cc3ccccc3F)CCCCN12	·	-1	-73	104*	107*	-1	33	102*
